High-throughput results: PubChem, The Scripps Research Institute Molecular Screening Center
This is a sample that favours compounds with a hit; in the whole collection about 2% have one here.
CHRM1 antagonist: blocks human M1 muscarinic receptor; CHO-K1 hM1, Fluo-8 calcium fluorescence, ACh EC80 antagonist; AID 588852; inhibition, % at 3 µM; 360,000 tested, 1.3% active; P11229;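 active = percent inhibition above its own plate's cutoff, namely the mean of that plate's compound wells plus 3 SD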;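 note: peak over basal fluorescence ratio during 140 s after agonist addition; 0% = ACh EC80 plus DMSO and 100% = DMSO alone without agonist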
Target sequence (P11229 whole entry, looked up): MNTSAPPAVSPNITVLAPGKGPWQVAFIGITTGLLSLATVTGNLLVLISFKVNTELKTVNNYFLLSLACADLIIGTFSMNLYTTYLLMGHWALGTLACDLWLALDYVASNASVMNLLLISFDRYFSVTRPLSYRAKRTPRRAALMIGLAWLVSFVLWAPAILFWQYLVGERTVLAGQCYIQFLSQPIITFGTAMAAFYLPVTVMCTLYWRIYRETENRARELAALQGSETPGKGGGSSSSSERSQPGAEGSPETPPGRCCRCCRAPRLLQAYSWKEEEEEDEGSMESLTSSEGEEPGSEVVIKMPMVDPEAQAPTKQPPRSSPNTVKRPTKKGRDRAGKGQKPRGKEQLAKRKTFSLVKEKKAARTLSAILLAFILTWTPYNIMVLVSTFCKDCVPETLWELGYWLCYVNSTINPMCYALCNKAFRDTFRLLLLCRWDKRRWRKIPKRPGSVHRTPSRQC
CHRM5 PAM: potentiates acetylcholine response at human M5 receptor; P08912; CHO-K1 hM5, Fluo-8 calcium, ACh EC20 PAM; 0% = ACh EC20, 100% = ACh EC100; activation, % at 3 µM; 360,000 tested, 0.3% active; AID 624038;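 active = activation above the run cutoff, the mean activation of all test compounds plus 3 SD, cut at about 18% in these data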
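Assay system: CHO-K1 hM5 cells. Also added: acetylcholine at EC20 concentration, added after compound. Dosing: 3 µM, single dose. Times: compound preincubation 140 s before EC20 acetylcholine addition. Signal: Fluo-8 calcium fluorescence. Measure: % activation relative to EC20 and EC100 ACh responses. Repeats: singlicate, one well per test compound.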
M1 ag: activates human CHRM1 receptor; P11229; CHO-K1 hM1, Fluo-8 calcium fluorescence, agonist mode; 0% DMSO, 100% acetylcholine EC100; activation, % at 3 µM; 360,000 tested, 0.33% active; AID 588814;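 active = activation above the run's mean compound activation plus 3 SD, cut at about 16% in these data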;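 note: peak over basal fluorescence ratio within a 140 s kinetic read after compound addition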
M5 ag: CHRM5 agonism in calcium assay | P08912 | CHO-K1 hM5 cells, Fluo-8 calcium fluorescence; 0% DMSO wells, 100% maximal acetylcholine response | activation, % at 3 µM | 360,000 tested, 0.19% active | AID 624037;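 active = activation above the run's mean over test compounds plus 3 SD, cut at about 23% in these data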;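 note: signal is peak over basal fluorescence ratio across the kinetic read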
CHRM5 antagonist: antagonists of human muscarinic M5 receptor (CHRM5); P08912; CHO-hM5 cells, Fluo-8 calcium fluorescence, ACh EC80; inhibition, % at 3 µM; 360,000 tested, 0.59% active;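 active = inhibition above a per-plate cutoff, the mean of that plate's test compounds plus 3 SD, cut at about 27% in these data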;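 note: 0% = acetylcholine EC80 with DMSO and 100% = DMSO without agonist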
M1 PAM: human CHRM1 positive allosteric modulation | CHO-K1 hM1, Fluo-8 calcium fluorescence, ACh EC20; 0% = ACh EC20, 100% = maximal ACh | activation, % at 3 µM | 360,000 tested, 0.088% active | AID 588819; in the data active = activation above about 19%, passing the limit was not always enough
An asterisk follows results filed as active; / = no result given.

SMILES | CHRM1 antagonist | CHRM5 PAM | M1 ag | M5 ag | CHRM5 antagonist | M1 PAM
C(=C\c1ccccc1)/CN1CCN(C(c2cccc3ccccc23)c2nnnn2C2CCCC2)CC1 (centres undefined) | 95* | -22 | 0 | -6 | 99* | -20
Cc1cccn2c(=O)nc(SCC(=O)N3CCCCC3)nc12 | -3 | -7 | -2 | -2 | 9 | 3
CCC(C)NC(=O)C1CCN(S(=O)(=O)c2cc([N+](=O)[O-])ccc2Cl)CC1 (centres undefined) | -14 | -7 | -2 | 0 | 10 | 16
CN(C)c1ncnc2c1ncn2[C@H]1CN(Cc2ccc3c(c2)OCO3)C[C@@H](CO)O1 | 11 | -6 | -2 | 0 | 9 | -9
CCCCn1cc(C(=O)c2cc(Br)ccc2O)cc(C#N)c1=O | 25 | -12 | 3 | 1 | 29* | -10
O=C(COc1ccccc1)NC(=S)Nc1ccc2c3c(cccc13)CC2 | -15 | 4 | 0 | 2 | 11 | 11
CCc1ccc2[nH]c(O)c(N=Nc3nc(-c4ccccc4)cs3)c2c1 | 7 | -2 | 20* | 2 | -1 | -3
CC(C)COc1ccc(C(=O)Nc2sc3c(c2C(=O)O)CC(C)(C)OC3)cc1 | 13 | -18 | -4 | 2 | 34* | -12
CCOCCn1ccc2c(OCC(=O)Nc3ccccc3OC)cccc2c1=O | 30* | -27 | -3 | -3 | 18 | -14
CN(C)C=Nc1c(Br)cc(Br)c2nonc12 | 14 | -14 | 45* | 24* | 15 | -19
Fc1ccc(SCCc2ccncc2)cc1 | 8 | 5 | -5 | -2 | -6 | 2
O=C(NCc1ccncc1)[C@@H]1CCCN1C(=O)[C@H]1CCCN1 | / | -1 | / | 2 | 1 | /
Cc1c(C(=O)OCC(=O)N(C)c2ccccc2)oc2ccccc12 | 33* | 2 | -5 | -6 | -10 | -22
O=C1O[C@@H](c2ccccc2)C[C@@H](O)C(=O)CCCc2ccccc21 | / | 9 | / | 4 | 1 | /
COc1cc(-c2nc3ccccn3c2NCC2CCCO2)ccc1O (centres undefined) | 24* | -20 | 2 | 6 | 13 | -13
CCN(CC)c1ccc(/C=C/c2ccc3ccc(OC)cc3[n+]2CC)cc1 | 48* | -22 | 3 | 6 | 49* | -14
CCc1nc2ccc(C(=O)N3CCCC(C(N)=O)C3)cn2c1N(CCC(C)C)CCN(C)C (centres undefined) | -8 | -5 | -3 | -2 | 15 | 7
CN(C)S(=O)(=O)c1cccc(C(=O)Nc2ccc(S(=O)(=O)N3CCCC3)cc2)c1 | 18 | 14 | -5 | -8 | 4 | -13
Cc1cc(C)c2c(CN3CCN(Cc4ccc5c(c4)OCO5)CC3)cc(=O)oc2c1 | 33* | -6 | -7 | -11 | 1 | -27
CC(=O)N1CCC(c2nc3ccccc3n2C(C)C(=O)NCc2ccccc2)CC1 (centres undefined) | / | 9 | / | 1 | -9 | /
C[N+](C)(C)CCCCCC(=O)/C=N/O | -7 | 0 | 29* | 20 | -7 | -2
COc1ccc2oc(C(=O)OCC(=O)NC3(C#N)CCCC3)c(C)c2c1 | 18 | 2 | -1 | -1 | 5 | -6
C=CCn1c(SCc2ccc(C(=O)Nc3nccs3)cc2)nnc1-c1ccc(C)c(Cl)c1 | 24 | -16 | -3 | 1 | 27* | -18
Nc1nc(NCCN2CCOCC2)nc(NCc2ccccc2)c1[N+](=O)[O-] | -3 | -2 | -4 | 2 | 17 | 5
Cc1c2ccccc2cc[n+]1CCCS(=O)(=O)[O-] | 7 | -11 | -5 | -1 | 10 | -8
COc1ccc(S(=O)(=O)Nc2ccc(Cc3ccncc3)cc2)cc1C | 39* | -9 | 0 | -4 | 4 | -23
